The record followed here is ChEMBL document CHEMBL1949660 (Bioorg Med Chem Lett, 2012).

The target in data set [1] is T1, Histamine H3 receptor (Homo sapiens, UniProt Q9Y5N1). Kind of data set: Displacement of [3H]NAMH from human histamine H3 receptor expressed in CHO cells. The data set is classed as cell-based. A digest of the protocol:
(§1)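 Radioligand displacement of [³H]NAMH from membranes isolated from CHO cells transfected with cloned human H₃ or rat H₃ receptors.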

The target in data set [2] is Histamine H3 receptor (Rattus norvegicus, UniProt Q9QYN8). Kind of data set: Displacement of [3H]NAMH from rat histamine H3 receptor expressed in CHO cells. The data set is classed as cell-based. The gist of the method: as §1
Data set [3] in a line: Half life in rat at 1 mg/kg, iv. Set-up: dose 1 mg/kg, route intravenous. The data set is classed as ADME, organism-based. Conditions: in vivo. A digest of the protocol:
(§2)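 Rat PK: iv dose with vehicle 3% DMSO, 30% solutol, 67% phosphate buffered saline. Oral 5 mg/kg dose with vehicle 50% Tween 80, 40% propylene carbonate, 10% propylene glycol.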

In data set [4] the target is Histamine H1 receptor (Homo sapiens) (UniProt P35367). Description: Inhibition of human histamine H1 receptor at 10 uM.
The target in data set [5] is Histamine H2 receptor (Homo sapiens) (UniProt P25021). Description: Inhibition of human histamine H2 receptor at 10 uM.
Data set [6] can be described thus: Volume of distribution in rat at 1 mg/kg, iv. Conditions: in vivo. Also noted: dose 1 mg/kg, route intravenous. The data set is classed as ADME, organism-based. A digest of the protocol:
as §2

Data set [7] can be described thus: Half life in monkey liver microsomes. It counts as ADME, Macaca mulatta, Microsome. As to conditions: rhesus monkey.
Data set [8] is described as follows: Aqueous solubility of the compound at pH 2. The data set is classed as physicochemical. Conditions: aqueous medium.
The nature of data set [9]: Cmax in rat at 5 mg/kg, po. It counts as ADME, organism-based. Also noted: dose 5 mg/kg, route oral. Conditions: in vivo.
A short description of data set [10]: Ratio drug uptake in brain to plasma of rat at 10 mg/kg, ip measured after 6 hrs. It counts as ADME, organism-based. Set-up: dose 10 mg/kg, route intraperitoneal. As to conditions: read-out: BPR.
The target in the next data set is Cytochrome P450 3A4 (Homo sapiens, UniProt P08684). Description: Inhibition of CYP3A4. The data set is classed as ADME.
A short description of data set [11]: Apparent permeability across human Caco2 cells. It counts as ADME, cell-based. Conditions: Caco-2.
Data set [12] is described as follows: Half life in rat liver microsomes. The data set is classed as ADME, Microsome.
Data set [13] is described as follows: Clearance in rat at 1 mg/kg, iv. The data set is classed as ADME, organism-based. Set-up: dose 1 mg/kg, route intravenous. As to conditions: in vivo. A digest of the protocol:
as §2

For another data set, the target named is Cytochrome P450 2D6 (Homo sapiens, UniProt P10635). Description: Inhibition of CYP2D6. It counts as ADME.
Another data set concerns the target T2, Cytochrome P450 1A2 (Homo sapiens, UniProt P05177).
T2 sequence (P05177 whole entry): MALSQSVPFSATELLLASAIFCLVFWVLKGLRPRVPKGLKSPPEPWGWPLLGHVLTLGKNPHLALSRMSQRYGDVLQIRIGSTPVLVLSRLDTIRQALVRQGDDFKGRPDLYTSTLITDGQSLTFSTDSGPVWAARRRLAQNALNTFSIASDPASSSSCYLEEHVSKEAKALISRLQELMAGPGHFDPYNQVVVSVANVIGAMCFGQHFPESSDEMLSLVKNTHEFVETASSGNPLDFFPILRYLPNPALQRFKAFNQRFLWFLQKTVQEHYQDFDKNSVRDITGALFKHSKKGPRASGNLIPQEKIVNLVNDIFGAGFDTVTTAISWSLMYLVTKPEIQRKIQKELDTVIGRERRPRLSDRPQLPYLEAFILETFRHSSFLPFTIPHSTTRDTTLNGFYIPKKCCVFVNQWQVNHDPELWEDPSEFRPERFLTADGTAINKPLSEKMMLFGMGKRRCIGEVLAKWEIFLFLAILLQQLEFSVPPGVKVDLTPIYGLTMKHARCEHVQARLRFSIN
Kind of data set: Inhibition of CYP1A2. The data set is classed as ADME.

For data set [14], the target named is Histamine H4 receptor (Homo sapiens) (UniProt Q9H3N8). Description: Inhibition of human histamine H4 receptor at 10 uM.
The nature of data set [15]: Drug uptake in rat brain at 5 mg/kg, po measured after 6 hrs. Also noted: dose 5 mg/kg, route oral. As to conditions: read-out: Drug uptake. The data set is classed as ADME, organism-based. A digest of the protocol: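 Rats given 5 mg/kg po in 50% Tween 80, 40% propylene carbonate, 10% propylene glycol. Brain concentration determined 6 h after dosing.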
The target in the next data set is Cytochrome P450 2C9 (Homo sapiens, UniProt P11712). Kind of data set: Inhibition of CYP2C9. The data set is classed as ADME.
For data set [16], the target named is Voltage-gated inwardly rectifying potassium channel KCNH2 (Homo sapiens, UniProt Q12809). Description: Inhibition of human Erg by patch clamp assay.
The target of data set [17] is Sodium-dependent dopamine transporter (Homo sapiens) (UniProt Q01959). Description: Inhibition of DAT at 10 uM.
Another data set deals with Cytochrome P450 2C19 (Homo sapiens, UniProt P33261). Description: Inhibition of CYP2C19. It counts as ADME.
Data set [18] can be described thus: Half life in human liver microsomes. The data set is classed as ADME, Microsome.
Data set [19] has as its target T1, Histamine H3 receptor. Kind of data set: Inverse agonist activity at human histamine H3 receptor assessed as inhibition of R-alpha-methylhistamine-induced [35S]GTPgammaS binding. It counts as functional.
Data set [20] is described as follows: Aqueous solubility of the compound at pH 7.4. The data set is classed as physicochemical. Conditions: aqueous medium.
A short description of data set [21]: Half life in dog liver microsomes. It counts as ADME, Canis lupus familiaris, Microsome.
A short description of data set [22]: Oral bioavailability in rat at 5 mg/kg. It counts as ADME, organism-based. As to conditions: in vivo. A digest of the protocol: as §2

Sequence of Histamine H3 receptor (Rattus norvegicus, UniProt Q9QYN8) (Q9QYN8 whole entry): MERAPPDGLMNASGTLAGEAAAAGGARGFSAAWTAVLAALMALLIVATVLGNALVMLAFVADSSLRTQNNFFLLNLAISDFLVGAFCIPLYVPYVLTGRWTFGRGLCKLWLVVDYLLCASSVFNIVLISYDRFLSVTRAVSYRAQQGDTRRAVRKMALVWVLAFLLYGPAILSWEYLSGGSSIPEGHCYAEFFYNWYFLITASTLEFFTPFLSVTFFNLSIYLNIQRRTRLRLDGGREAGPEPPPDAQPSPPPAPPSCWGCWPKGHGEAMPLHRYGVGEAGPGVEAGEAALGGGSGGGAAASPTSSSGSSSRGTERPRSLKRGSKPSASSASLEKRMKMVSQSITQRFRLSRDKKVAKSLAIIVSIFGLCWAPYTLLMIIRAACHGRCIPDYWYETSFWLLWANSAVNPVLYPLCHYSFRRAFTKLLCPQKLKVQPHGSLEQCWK
T1 sequence (Q9Y5N1 whole entry): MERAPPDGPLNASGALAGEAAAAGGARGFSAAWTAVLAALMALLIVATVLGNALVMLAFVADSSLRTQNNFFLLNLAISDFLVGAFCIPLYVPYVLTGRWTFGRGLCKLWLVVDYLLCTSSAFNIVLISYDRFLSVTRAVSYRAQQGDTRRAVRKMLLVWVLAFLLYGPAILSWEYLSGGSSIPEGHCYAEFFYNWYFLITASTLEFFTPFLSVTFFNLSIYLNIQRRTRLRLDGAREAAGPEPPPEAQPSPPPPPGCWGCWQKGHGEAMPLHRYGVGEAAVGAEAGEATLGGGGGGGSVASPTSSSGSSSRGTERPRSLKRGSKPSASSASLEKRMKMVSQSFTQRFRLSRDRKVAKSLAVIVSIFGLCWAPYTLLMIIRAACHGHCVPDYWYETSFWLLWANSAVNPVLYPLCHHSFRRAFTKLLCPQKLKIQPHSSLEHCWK
Sequence of Sodium-dependent dopamine transporter (Homo sapiens) (Q01959 whole entry): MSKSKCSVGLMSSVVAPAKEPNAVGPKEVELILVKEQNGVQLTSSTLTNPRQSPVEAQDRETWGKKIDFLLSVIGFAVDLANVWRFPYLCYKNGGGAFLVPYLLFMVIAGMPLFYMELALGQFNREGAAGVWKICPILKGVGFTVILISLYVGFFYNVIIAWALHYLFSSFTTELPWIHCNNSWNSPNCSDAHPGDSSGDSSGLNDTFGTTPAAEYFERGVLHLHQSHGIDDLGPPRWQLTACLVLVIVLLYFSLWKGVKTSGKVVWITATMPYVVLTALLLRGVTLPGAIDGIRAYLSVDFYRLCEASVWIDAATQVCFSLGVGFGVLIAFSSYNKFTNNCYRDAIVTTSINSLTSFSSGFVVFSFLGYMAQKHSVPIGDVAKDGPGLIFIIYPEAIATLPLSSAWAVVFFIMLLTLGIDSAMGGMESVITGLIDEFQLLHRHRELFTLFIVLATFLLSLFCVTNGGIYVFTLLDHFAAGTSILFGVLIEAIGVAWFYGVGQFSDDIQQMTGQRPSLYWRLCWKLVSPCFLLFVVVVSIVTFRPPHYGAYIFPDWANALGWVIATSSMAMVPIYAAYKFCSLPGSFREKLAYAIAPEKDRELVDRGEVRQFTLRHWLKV
Sequence of Cytochrome P450 2C19 (P33261 whole entry): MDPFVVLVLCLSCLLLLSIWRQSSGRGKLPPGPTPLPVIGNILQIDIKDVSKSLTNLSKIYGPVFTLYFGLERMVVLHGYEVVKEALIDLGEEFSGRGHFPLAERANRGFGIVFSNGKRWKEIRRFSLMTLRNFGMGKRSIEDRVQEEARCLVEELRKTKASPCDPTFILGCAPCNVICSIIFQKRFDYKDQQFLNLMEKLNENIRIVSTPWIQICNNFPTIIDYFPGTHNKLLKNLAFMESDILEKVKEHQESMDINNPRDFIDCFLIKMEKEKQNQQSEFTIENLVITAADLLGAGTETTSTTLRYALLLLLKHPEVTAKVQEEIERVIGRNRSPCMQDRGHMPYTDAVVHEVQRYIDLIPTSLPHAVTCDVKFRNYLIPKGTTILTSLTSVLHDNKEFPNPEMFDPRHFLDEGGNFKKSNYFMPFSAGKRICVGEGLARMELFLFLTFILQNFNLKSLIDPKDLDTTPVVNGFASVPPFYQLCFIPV
Sequence of Histamine H1 receptor (Homo sapiens) (P35367 whole entry): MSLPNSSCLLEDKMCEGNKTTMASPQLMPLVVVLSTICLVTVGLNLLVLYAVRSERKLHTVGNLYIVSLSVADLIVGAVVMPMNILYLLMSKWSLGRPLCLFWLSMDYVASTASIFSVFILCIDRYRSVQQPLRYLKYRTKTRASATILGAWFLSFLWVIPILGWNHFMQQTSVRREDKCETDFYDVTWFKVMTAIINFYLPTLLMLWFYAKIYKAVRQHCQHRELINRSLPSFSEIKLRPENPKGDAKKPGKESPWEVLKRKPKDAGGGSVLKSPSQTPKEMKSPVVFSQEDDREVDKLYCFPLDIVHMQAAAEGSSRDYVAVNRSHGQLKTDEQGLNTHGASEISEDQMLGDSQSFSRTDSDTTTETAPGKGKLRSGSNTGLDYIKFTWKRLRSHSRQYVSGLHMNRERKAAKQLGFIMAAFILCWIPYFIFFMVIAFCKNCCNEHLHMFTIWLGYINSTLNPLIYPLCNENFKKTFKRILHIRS
Sequence of Cytochrome P450 2C9 (P11712 whole entry): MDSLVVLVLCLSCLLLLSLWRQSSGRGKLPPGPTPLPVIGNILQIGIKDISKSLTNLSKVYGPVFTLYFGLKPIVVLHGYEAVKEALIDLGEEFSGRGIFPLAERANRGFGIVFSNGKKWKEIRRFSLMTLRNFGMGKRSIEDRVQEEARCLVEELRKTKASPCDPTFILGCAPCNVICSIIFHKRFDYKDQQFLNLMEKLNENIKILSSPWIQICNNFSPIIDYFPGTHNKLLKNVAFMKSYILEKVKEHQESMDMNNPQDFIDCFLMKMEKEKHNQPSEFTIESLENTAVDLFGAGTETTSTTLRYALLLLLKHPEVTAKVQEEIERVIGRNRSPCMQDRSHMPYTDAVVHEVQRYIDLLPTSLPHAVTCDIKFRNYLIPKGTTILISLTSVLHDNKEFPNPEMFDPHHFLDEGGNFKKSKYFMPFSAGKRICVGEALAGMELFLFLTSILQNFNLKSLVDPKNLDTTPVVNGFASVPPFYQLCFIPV
Sequence of Cytochrome P450 3A4 (P08684 whole entry): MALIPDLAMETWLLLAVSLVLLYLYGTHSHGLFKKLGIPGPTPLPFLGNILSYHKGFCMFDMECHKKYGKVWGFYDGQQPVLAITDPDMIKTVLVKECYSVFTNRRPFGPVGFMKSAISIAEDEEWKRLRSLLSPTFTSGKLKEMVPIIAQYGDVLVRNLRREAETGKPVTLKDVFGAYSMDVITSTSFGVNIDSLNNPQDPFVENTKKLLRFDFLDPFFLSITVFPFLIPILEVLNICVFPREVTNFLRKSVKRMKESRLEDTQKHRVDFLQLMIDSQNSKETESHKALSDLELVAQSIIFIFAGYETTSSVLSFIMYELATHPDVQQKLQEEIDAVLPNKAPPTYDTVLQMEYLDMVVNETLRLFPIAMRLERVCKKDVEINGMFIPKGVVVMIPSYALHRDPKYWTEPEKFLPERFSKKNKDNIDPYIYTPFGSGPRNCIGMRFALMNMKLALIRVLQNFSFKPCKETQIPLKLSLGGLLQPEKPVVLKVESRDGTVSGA
Sequence of Histamine H4 receptor (Homo sapiens) (Q9H3N8 whole entry): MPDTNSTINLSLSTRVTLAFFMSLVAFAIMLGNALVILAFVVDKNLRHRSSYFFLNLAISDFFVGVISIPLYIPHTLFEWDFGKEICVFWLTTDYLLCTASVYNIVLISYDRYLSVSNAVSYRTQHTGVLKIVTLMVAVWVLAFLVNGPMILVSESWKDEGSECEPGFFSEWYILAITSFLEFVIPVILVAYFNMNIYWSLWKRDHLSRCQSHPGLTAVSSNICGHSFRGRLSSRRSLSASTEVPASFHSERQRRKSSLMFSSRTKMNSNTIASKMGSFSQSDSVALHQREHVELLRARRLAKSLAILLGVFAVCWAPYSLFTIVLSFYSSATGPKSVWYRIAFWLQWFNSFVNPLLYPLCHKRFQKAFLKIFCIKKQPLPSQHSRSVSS
Sequence of Cytochrome P450 2D6 (P10635 whole entry): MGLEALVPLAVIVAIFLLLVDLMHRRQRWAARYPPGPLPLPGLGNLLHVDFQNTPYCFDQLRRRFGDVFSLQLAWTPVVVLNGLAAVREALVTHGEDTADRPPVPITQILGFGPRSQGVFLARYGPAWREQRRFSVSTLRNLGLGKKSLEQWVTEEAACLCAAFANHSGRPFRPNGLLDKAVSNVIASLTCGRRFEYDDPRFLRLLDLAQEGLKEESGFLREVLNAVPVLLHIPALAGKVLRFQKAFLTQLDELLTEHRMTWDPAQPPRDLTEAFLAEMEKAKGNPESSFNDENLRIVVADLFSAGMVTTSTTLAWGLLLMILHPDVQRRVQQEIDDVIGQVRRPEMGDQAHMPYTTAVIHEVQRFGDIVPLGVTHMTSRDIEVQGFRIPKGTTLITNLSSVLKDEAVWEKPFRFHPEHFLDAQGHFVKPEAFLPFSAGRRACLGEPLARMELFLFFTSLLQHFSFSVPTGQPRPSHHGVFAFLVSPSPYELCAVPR
Sequence of Histamine H2 receptor (Homo sapiens) (P25021 whole entry): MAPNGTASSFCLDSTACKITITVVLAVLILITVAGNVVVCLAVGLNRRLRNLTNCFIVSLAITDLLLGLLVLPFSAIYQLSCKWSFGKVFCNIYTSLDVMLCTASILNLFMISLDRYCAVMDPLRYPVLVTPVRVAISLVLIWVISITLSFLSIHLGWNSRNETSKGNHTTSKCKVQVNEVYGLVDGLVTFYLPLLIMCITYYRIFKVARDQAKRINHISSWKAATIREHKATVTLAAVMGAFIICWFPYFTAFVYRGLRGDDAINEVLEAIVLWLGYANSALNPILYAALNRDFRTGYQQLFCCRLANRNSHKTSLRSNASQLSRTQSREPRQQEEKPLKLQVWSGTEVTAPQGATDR

Regarding `CC1(C)CC(c2ccc(OC3CCN(C4CCC4)CC3)nc2)=NNC1=O`, the figures for the Ki on Histamine H3 receptor [1] and on Histamine H3 receptor [2] were 12 nM and 28 nM, respectively.
`CC(C)N1CCC(Oc2ccc(-c3ccc(=O)n(C)n3)cc2)CC1`: the Ki on Histamine H3 receptor [1] came to 9.2 nM; on Histamine H3 receptor [2], 46 nM.
The corresponding values for `Cn1nc(-c2ccc(OC3CCN(C4CCCC4)CC3)nc2)ccc1=O` are 5.9 nM and 12 nM.
The corresponding values for `Cn1nc(-c2ccc(OC3CCN(C4CCC4)CC3)nc2)ccc1=O` are 1.8 nM and 8.6 nM.
The corresponding values for `Cn1nc(-c2ccc(OC3CCNCC3)cc2)ccc1=O` are 695 nM and greater than 1000 nM.
With `O=c1ccc(-c2ccc(OC3CCN(C4CCCC4)CC3)cc2)n[nH]1`, the figures for the Ki at Histamine H3 receptor [1] and at Histamine H3 receptor [2] were 5.1 nM and 7 nM, respectively.
The corresponding values for `O=c1ccc(-c2ccc(OC3CCN(C4CCC4)CC3)nc2)nn1-c1ccccn1` are 34 nM and 82 nM.
Consider `O=c1ccc(-c2ccc(OC3CCN(C4CCC4)CC3)cc2)n[nH]1`, for which the half-life in [3] was 2.3 h; in data set [7] it was greater than 0.667 h; in [12], greater than 0.667 h; in data set [18] it was greater than 0.667 h; in data set [21], greater than 0.667 h. For the same compound, the inhibition was less than 10% in data set [4], less than 10% in data set [5], less than 10% in [14] and 63% in [17]. For the same compound, the Ki at Histamine H3 receptor [1] came to 1.9 nM; on Histamine H3 receptor [2] it was 2.2 nM. In addition, the Vd in data set [6] is 2.5 L/kg. In addition, the solubility in data set [8] and in data set [20] was greater than 1000 µg/mL throughout. In data set [9], this compound came in with a Cmax of 441 ng/mL. The Kp at 6 h in data set [10] came to 1.9. Also, the IC50 at Cytochrome P450 3A4 is greater than 30000 nM; at Cytochrome P450 2D6 it was greater than 30000 nM; against Cytochrome P450 1A2 it was greater than 30000 nM; against Cytochrome P450 2C9, greater than 30000 nM; in data set [16], 8000 nM; at Cytochrome P450 2C19, greater than 30000 nM. Further, in data set [11], the Papp worked out at 16.5 ×10⁻⁶ cm/s. In addition, in data set [13], the clearance was 13 mL/min/kg. Further, the concentration at 6 h in data set [15] is 1400 nM. In addition, on Histamine H3 receptor [19], the EC50 is 1.1 nM. For the same compound, in data set [22], the bioavailability worked out at 35%.
Take `CC(C)n1nc(-c2ccc(OC3CCN(C4CCC4)CC3)nc2)ccc1=O`: the Ki came to 6.5 nM on Histamine H3 receptor [1] and 9.4 nM at Histamine H3 receptor [2].
For the compound `C[C@H]1CC(=O)NN=C1c1ccc(OC2CCN(C3CCC3)CC2)cc1`, the half-life in data set [3] is 4.4 h. The Vd in data set [6] was 7.6 L/kg. The same compound showed a Cmax in data set [9] of 253 ng/mL. The Kp at 6 h in data set [10] is 5.3. Besides, the clearance in data set [13] was 23 mL/min/kg. For the same compound, affinity on Histamine H3 receptor [2] was put at a Ki of 13 nM. Besides, in [17], the inhibition was found to be 13%. In data set [22], this compound showed a bioavailability of 56%.
